Measurements as given in ChEMBL document CHEMBL3627671, “Novel derivatives of nitro-substituted salicylic acids: Synthesis, antimicrobial activity and cytotoxicity” (Bioorg Med Chem, 2015).
≈ marks a conversion by molar mass, not a printed value.

Assays:
[1] = system: Mycobacterium tuberculosis; assay: Antimycobacterial activity against Mycobacterium tuberculosis H37Rv 331/88 after 14 days; type: functional; conditions: H37Rv 331/88, 336 h
[2] = system: Mycobacterium tuberculosis; assay: Antimycobacterial activity against Mycobacterium tuberculosis H37Rv 331/88 after 21 days; type: functional; conditions: H37Rv 331/88, 504 h
[3] = system: Mycobacterium avium; assay: Antimycobacterial activity against Mycobacterium avium 330/80 after 14 days; type: functional; conditions: 330/80, 336 h
[4] = system: Mycobacterium avium; assay: Antimycobacterial activity against Mycobacterium avium 330/80 after 21 days; type: functional; conditions: 330/80, 504 h
[5] = system: Mycobacterium kansasii; assay: Antimycobacterial activity against Mycobacterium kansasii 235/80 after 7 days; type: functional; conditions: 235/80, 168 h
In short: (§1)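 Šula's semisynthetic medium micromethod at 37 °C, read after 7, 14 and 21 days. The 1.0 McFarland suspension was diluted 10^-4. MIC determined. 6509/96 is a clinical isolate.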

[6] = system: Mycobacterium kansasii; assay: Antimycobacterial activity against Mycobacterium kansasii 235/80 after 14 days; type: functional; conditions: 235/80, 336 h; in short: as §1
[7] = system: Mycobacterium kansasii; assay: Antimycobacterial activity against Mycobacterium kansasii 235/80 after 21 days; type: functional; conditions: 235/80, 504 h; in short: as §1
[8] = system: Mycobacterium kansasii; assay: Antimycobacterial activity against Mycobacterium kansasii 6509/96 after 7 days; type: functional; conditions: 6509/96, 168 h; in short: as §1
[9] = system: Mycobacterium kansasii; assay: Antimycobacterial activity against Mycobacterium kansasii 6509/96 after 14 days; type: functional; conditions: 6509/96, 336 h; in short: as §1
[10] = system: Mycobacterium kansasii; assay: Antimycobacterial activity against Mycobacterium kansasii 6509/96 after 21 days; type: functional; conditions: 6509/96, 504 h; in short: as §1
[11] = system: Staphylococcus aureus; assay: Antibacterial activity against Staphylococcus aureus CCM 4516/08 after 24 hrs by microdilution broth method; type: functional; conditions: CCM 4516/08, 24 h
[12] = system: Staphylococcus aureus; assay: Antibacterial activity against Staphylococcus aureus CCM 4516/08 after 48 hrs by microdilution broth method; type: functional; conditions: CCM 4516/08, 48 h
[13] = system: Staphylococcus aureus; assay: Antibacterial activity against methicillin-resistant Staphylococcus aureus H 5996/08 after 24 hrs by microdilution broth method; type: functional; conditions: H 5996/08, 24 h
[14] = system: Staphylococcus aureus; assay: Antibacterial activity against methicillin-resistant Staphylococcus aureus H 5996/08 after 48 hrs by microdilution broth method; type: functional; conditions: H 5996/08, 48 h
[15] = system: Staphylococcus epidermidis; assay: Antibacterial activity against Staphylococcus epidermidis H 6966/08 after 24 hrs by microdilution broth method; type: functional; conditions: H 6966/08, 24 h
In short: (§2)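 Mueller-Hinton broth microdilution (modified M07-A07), pH 7.4 (±0.2). Compounds dissolved in DMSO, tested at final 500 to 0.49 µmol/L. Inoculum in sterile water matched to 0.5 McFarland. Incubated in the dark, humid atmosphere, 35 °C, read at 24 and 48 h visually and at 540 nm. MIC taken as ≥95% growth reduction (IC95) versus control.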

[16] = system: Staphylococcus epidermidis; assay: Antibacterial activity against Staphylococcus epidermidis H 6966/08 after 48 hrs by microdilution broth method; type: functional; conditions: H 6966/08, 48 h; in short: as §2
[17] = system: Enterococcus sp.; assay: Antibacterial activity against Enterococcus sp. J 14365/08 after 24 hrs by microdilution broth method; type: functional; conditions: J 14365/08, 24 h; in short: as §2
[18] = system: Enterococcus sp.; assay: Antibacterial activity against Enterococcus sp. J 14365/08 after 48 hrs by microdilution broth method; type: functional; conditions: J 14365/08, 48 h; in short: as §2
[19] = system: Escherichia coli; assay: Antibacterial activity against Escherichia coli CCM4517 after 24 hrs by microdilution broth method; type: functional; conditions: CCM4517, 24 h; in short: as §2
[20] = system: Escherichia coli; assay: Antibacterial activity against Escherichia coli CCM4517 after 48 hrs by microdilution broth method; type: functional; conditions: CCM4517, 48 h; in short: as §2
[21] = system: Klebsiella pneumoniae; assay: Antibacterial activity against Klebsiella pneumoniae D 11750/08 after 24 hrs by microdilution broth method; type: functional; conditions: D 11750/08, 24 h; in short: as §2
[22] = system: Klebsiella pneumoniae; assay: Antibacterial activity against Klebsiella pneumoniae D 11750/08 after 48 hrs by microdilution broth method; type: functional; conditions: D 11750/08, 48 h; in short: as §2
[23] = system: Klebsiella pneumoniae; assay: Antibacterial activity against ESBL-positive Klebsiella pneumoniae J 14368/08 after 24 hrs by microdilution broth method; type: functional; conditions: J 14368/08, 24 h; in short: as §2
[24] = system: Klebsiella pneumoniae; assay: Antibacterial activity against ESBL-positive Klebsiella pneumoniae J 14368/08 after 48 hrs by microdilution broth method; type: functional; conditions: J 14368/08, 48 h; in short: as §2
[25] = system: Pseudomonas aeruginosa; assay: Antibacterial activity against Pseudomonas aeruginosa CCM 1961 after 24 hrs by microdilution broth method; type: functional; conditions: CCM 1961, 24 h; in short: as §2
[26] = system: Pseudomonas aeruginosa; assay: Antibacterial activity against Pseudomonas aeruginosa CCM 1961 after 48 hrs by microdilution broth method; type: functional; conditions: CCM 1961, 48 h; in short: as §2
[27] = system: Candida albicans; assay: Antifungal activity against Candida albicans ATCC 44859 after 24 hrs by microdilution broth method; type: functional; conditions: ATCC 44859, 24 h
In short: (§3)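 CLSI M27-A3 broth microdilution in RPMI 1640 with glutamine, buffered to pH 7.0 with MOPS; DMSO diluent. Yeast inoculum 5 × 10^3 ± 0.2 CFU/mL. Moulds grown on Sabouraud agar 3–10 days before spore harvest, final inoculum 0.5-5 × 10^4 CFU/mL, checked in a Bürker chamber. Incubated dark, humid, 35 °C, read at 24 and 48 h visually and at 540 nm. MIC taken as ≥80% (yeasts) or ≥50% (filamentous) growth reduction versus control.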

[28] = system: Candida albicans; assay: Antifungal activity against Candida albicans ATCC 44859 after 48 hrs by microdilution broth method; type: functional; conditions: ATCC 44859, 48 h; in short: as §3
[29] = system: Candida tropicalis; assay: Antifungal activity against Candida tropicalis 156 after 24 hrs by microdilution broth method; type: functional; conditions: Candida tropicalis, 156, 24 h; in short: as §3
[30] = system: Candida tropicalis; assay: Antifungal activity against Candida tropicalis 156 after 48 hrs by microdilution broth method; type: functional; conditions: Candida tropicalis, 156, 48 h; in short: as §3
[31] = system: Pichia kudriavzevii; assay: Antifungal activity against Candida krusei E28 after 24 hrs by microdilution broth method; type: functional; conditions: E28, 24 h; in short: as §3
[32] = system: Pichia kudriavzevii; assay: Antifungal activity against Candida krusei E28 after 48 hrs by microdilution broth method; type: functional; conditions: E28, 48 h; in short: as §3
[33] = system: Nakaseomyces glabratus; assay: Antifungal activity against Candida glabrata 20/I after 24 hrs by microdilution broth method; type: functional; in short: as §3
[34] = system: Nakaseomyces glabratus; assay: Antifungal activity against Candida glabrata 20/I after 48 hrs by microdilution broth method; type: functional; in short: as §3
[35] = system: Trichosporon asahii; assay: Antifungal activity against Trichosporon asahii 1188 after 24 hrs by microdilution broth method; type: functional; conditions: Trichosporon asahii, 1188, 24 h; in short: as §3
[36] = system: Trichosporon asahii; assay: Antifungal activity against Trichosporon asahii 1188 after 48 hrs by microdilution broth method; type: functional; conditions: Trichosporon asahii, 1188, 48 h; in short: as §3
[37] = system: Aspergillus fumigatus; assay: Antifungal activity against Aspergillus fumigatus 231 after 24 hrs by microdilution broth method; type: functional; conditions: Aspergillus fumigatus, 231, 24 h; in short: as §3
[38] = system: Aspergillus fumigatus; assay: Antifungal activity against Aspergillus fumigatus 231 after 48 hrs by microdilution broth method; type: functional; conditions: Aspergillus fumigatus, 231, 48 h; in short: as §3
[39] = system: Lichtheimia corymbifera; assay: Antifungal activity against Absidia corymbifera 272 after 24 hrs by microdilution broth method; type: functional; conditions: Lichtheimia corymbifera, 272, 24 h; in short: as §3
[40] = system: Lichtheimia corymbifera; assay: Antifungal activity against Absidia corymbifera 272 after 48 hrs by microdilution broth method; type: functional; conditions: Lichtheimia corymbifera, 272, 48 h; in short: as §3
[41] = system: Trichophyton mentagrophytes; assay: Antifungal activity against Trichophyton mentagrophytes 445 after 24 hrs by microdilution broth method; type: functional; conditions: Trichophyton mentagrophytes, 445, 24 h
[42] = system: Trichophyton mentagrophytes; assay: Antifungal activity against Trichophyton mentagrophytes 445 after 48 hrs by microdilution broth method; type: functional; conditions: Trichophyton mentagrophytes, 445, 48 h
[43] = system: HepG2; assay: Cytotoxicity against human HepG2 cells after 24 hrs […]; type: cell-based; conditions: HepG2, 24 h
[44] = Selectivity index, ratio of CI50 for human HepG2 cells to MIC100 for Mycobacterium tuberculosis H37Rv 331/88

O=C(Nc1ccc(C(F)(F)F)cc1)c1ccc([N+](=O)[O-])cc1O
MIC [1]: 2 µM (≈ 0.652 µg/mL) | MIC [2]: 4 µM (≈ 1.3 µg/mL) | MIC [3]: 32 µM (≈ 10.4 µg/mL) | MIC [4]: 32 µM (≈ 10.4 µg/mL) | MIC [5]: 2 µM (≈ 0.652 µg/mL) | MIC [6]: 4 µM (≈ 1.3 µg/mL) | MIC [7]: 8 µM (≈ 2.61 µg/mL) | MIC [8]: 4 µM (≈ 1.3 µg/mL) | MIC [9]: 8 µM (≈ 2.61 µg/mL) | MIC [10]: 8 µM (≈ 2.61 µg/mL) | MIC [11]: 7.81 µM (≈ 2.55 µg/mL) | MIC [12]: 7.81 µM (≈ 2.55 µg/mL) | MIC [13]: 1.95 µM (≈ 0.636 µg/mL) | MIC [14]: 1.95 µM (≈ 0.636 µg/mL) | MIC [15]: 1.95 µM (≈ 0.636 µg/mL) | MIC [16]: 7.81 µM (≈ 2.55 µg/mL) | MIC [17]: 250 µM (≈ 81.6 µg/mL) | MIC [18]: 250 µM (≈ 81.6 µg/mL) | MIC [19]: 500 µM (≈ 163 µg/mL) | MIC [20]: 500 µM (≈ 163 µg/mL) | MIC [21]: 500 µM (≈ 163 µg/mL) | MIC [22]: 500 µM (≈ 163 µg/mL) | MIC [23]: 500 µM (≈ 163 µg/mL) | MIC [24]: 500 µM (≈ 163 µg/mL) | MIC [25]: > 500 µM | MIC [26]: > 500 µM | MIC [27]: 250 µM (≈ 81.6 µg/mL) | MIC [28]: 250 µM (≈ 81.6 µg/mL) | MIC [29]: 250 µM (≈ 81.6 µg/mL) | MIC [30]: 250 µM (≈ 81.6 µg/mL) | MIC [31]: 62.5 µM (≈ 20.4 µg/mL) | MIC [32]: 125 µM (≈ 40.8 µg/mL) | MIC [33]: 125 µM (≈ 40.8 µg/mL) | MIC [34]: 250 µM (≈ 81.6 µg/mL) | MIC [35]: 31.2 µM (≈ 10.2 µg/mL) | MIC [36]: 31.2 µM (≈ 10.2 µg/mL) | MIC [37]: 31.2 µM (≈ 10.2 µg/mL) | MIC [38]: 31.2 µM (≈ 10.2 µg/mL) | MIC [39]: 31.2 µM (≈ 10.2 µg/mL) | MIC [40]: 62.5 µM (≈ 20.4 µg/mL) | MIC [41]: 62.5 µM (≈ 20.4 µg/mL) | MIC [42]: 125 µM (≈ 40.8 µg/mL) | IC50 [43]: 1200 nM | Selectivity Index [44]: 0.3
